Calls of active or inactive are those of the source. The rule behind the calls is not given here.
Key:
HCT-116 [1] = test: Induction of apoptosis in human HCT116 cells assessed as PARP cleavage at 3 uM after 24 hrs by Western blotting analysis in presence of Z-VAD-FMK; assay type: functional, cell-based
Procedure, shortened: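 HCT116 cells treated 24 h with 3 μM compound with or without 20 μM z-VAD-fmk pan-caspase inhibitor; caspase 3 and PARP assessed by Western blot.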

TSGH = test: Cytotoxicity against human TSGH cells by MTT assay; assay type: functional, cell-based
[2] = Clearance in ICR mouse at 2 mg/kg, iv by LC-MS/MS analysis; assay type: ADME, organism-based; set-up: dose 2 mg/kg, route intravenous; conditions: in vivo
[3] = Volume of distribution at steady state in ICR mouse at 2 mg/kg, iv by LC-MS/MS analysis; assay type: ADME, organism-based; set-up: dose 2 mg/kg, route intravenous; conditions: in vivo, read-out: Vdss
[4] = AUC (0 to infinity) in ICR mouse at 2 mg/kg, iv by LC-MS/MS analysis; assay type: ADME, organism-based; set-up: time infinity, dose 2 mg/kg, route intravenous; conditions: plasma
Histone deacetylase 9 = Histone deacetylase 9 (Homo sapiens, UniProt Q9UKV0); test: Inhibition of HDAC9 (unknown origin) by fluorescence assay
Chain of Histone deacetylase 9 (Q9UKV0 whole entry): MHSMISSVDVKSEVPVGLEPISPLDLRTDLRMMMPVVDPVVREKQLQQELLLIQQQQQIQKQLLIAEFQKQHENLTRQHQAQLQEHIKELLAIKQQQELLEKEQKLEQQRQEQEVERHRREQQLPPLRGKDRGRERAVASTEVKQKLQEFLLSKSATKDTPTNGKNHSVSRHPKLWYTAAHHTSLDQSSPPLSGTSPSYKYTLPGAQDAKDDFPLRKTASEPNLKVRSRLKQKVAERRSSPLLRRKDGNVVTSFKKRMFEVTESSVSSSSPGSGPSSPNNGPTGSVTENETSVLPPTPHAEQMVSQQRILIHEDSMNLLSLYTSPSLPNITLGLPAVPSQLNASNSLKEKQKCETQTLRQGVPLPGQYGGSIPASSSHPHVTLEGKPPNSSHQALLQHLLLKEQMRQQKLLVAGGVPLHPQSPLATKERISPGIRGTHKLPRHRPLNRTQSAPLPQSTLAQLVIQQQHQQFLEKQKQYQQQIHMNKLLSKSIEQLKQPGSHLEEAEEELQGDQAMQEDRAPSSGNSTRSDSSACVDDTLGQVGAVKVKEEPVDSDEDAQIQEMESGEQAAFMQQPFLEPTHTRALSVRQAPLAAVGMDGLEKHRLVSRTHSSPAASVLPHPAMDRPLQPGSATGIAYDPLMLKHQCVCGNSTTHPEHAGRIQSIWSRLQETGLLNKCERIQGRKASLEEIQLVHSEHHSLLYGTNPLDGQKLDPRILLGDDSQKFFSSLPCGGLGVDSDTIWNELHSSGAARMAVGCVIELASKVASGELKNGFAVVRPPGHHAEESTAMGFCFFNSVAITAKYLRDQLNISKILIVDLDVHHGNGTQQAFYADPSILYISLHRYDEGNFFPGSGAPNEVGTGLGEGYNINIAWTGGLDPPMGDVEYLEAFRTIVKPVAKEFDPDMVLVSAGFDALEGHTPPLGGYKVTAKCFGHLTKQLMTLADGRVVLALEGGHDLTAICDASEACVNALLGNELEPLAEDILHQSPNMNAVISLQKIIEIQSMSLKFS
Procedure, shortened: (§1)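 Run by a contract testing lab. Compounds were dissolved in DMSO and tested in 10-dose IC50 mode, using 3-fold serial dilution starting at 10 μM. IC50 was taken from the dose series.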

MCF7 = test: Cytotoxicity against human MCF7 cells by MTT assay; assay type: functional, cell-based
[5] = Half life in ICR mouse at 2 mg/kg, iv by LC-MS/MS analysis; assay type: ADME, organism-based; set-up: dose 2 mg/kg, route intravenous; conditions: in vivo
[6] = Cytotoxicity against human H460 cells by MTT assay; assay type: functional, cell-based; conditions: NCI-H460
Procedure, shortened: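 Antiproliferative IC50 in H460 cells; mean ± SD of at least three independent experiments.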

HCT-116 [7] = test: Antitumor activity against human HCT116 cells xenografted in nude athymic mouse assessed as tumor growth inhibition at 25 mg/kg/day, po after 2 to 16 days relative to control; assay type: functional; conditions: read-out: TGI
Histone deacetylase = test: Inhibition of HDAC in human HeLa cell nuclear extract using Boc-Lys(Ac)-AMC as substrate after 30 mins by fluorimetric analysis; assay type: protein assay
HCT-116 [8] = test: Cytotoxicity against human HCT116 cells by MTT assay; assay type: functional, cell-based
Histone deacetylase 1 = Histone deacetylase 1 (Homo sapiens, UniProt Q13547); test: Inhibition of HDAC1 (unknown origin) using RHKK(Ac) (379 to 382) p53 peptide as substrate by fluorescence assay
Chain of Histone deacetylase 1 (Q13547 whole entry): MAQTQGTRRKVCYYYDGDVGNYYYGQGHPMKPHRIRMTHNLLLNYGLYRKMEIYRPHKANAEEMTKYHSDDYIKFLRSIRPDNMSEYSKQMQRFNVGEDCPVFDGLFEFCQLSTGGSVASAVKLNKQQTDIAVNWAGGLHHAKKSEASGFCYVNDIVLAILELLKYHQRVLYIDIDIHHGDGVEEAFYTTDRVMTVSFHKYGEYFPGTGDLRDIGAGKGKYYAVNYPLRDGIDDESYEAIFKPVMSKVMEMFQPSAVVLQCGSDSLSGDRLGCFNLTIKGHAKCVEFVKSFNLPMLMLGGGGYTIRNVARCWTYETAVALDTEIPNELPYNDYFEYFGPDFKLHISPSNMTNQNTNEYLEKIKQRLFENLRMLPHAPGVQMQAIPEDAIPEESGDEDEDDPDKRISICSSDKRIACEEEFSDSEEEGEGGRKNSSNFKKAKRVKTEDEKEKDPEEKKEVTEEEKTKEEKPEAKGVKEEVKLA

Histone deacetylase 7 = biological target: T1, Histone deacetylase 7 (Homo sapiens, UniProt Q8WUI4); test: Inhibition of HDAC7 (unknown origin) by fluorescence assay; procedure, shortened: as §1
T1 sequence (Q8WUI4 whole entry): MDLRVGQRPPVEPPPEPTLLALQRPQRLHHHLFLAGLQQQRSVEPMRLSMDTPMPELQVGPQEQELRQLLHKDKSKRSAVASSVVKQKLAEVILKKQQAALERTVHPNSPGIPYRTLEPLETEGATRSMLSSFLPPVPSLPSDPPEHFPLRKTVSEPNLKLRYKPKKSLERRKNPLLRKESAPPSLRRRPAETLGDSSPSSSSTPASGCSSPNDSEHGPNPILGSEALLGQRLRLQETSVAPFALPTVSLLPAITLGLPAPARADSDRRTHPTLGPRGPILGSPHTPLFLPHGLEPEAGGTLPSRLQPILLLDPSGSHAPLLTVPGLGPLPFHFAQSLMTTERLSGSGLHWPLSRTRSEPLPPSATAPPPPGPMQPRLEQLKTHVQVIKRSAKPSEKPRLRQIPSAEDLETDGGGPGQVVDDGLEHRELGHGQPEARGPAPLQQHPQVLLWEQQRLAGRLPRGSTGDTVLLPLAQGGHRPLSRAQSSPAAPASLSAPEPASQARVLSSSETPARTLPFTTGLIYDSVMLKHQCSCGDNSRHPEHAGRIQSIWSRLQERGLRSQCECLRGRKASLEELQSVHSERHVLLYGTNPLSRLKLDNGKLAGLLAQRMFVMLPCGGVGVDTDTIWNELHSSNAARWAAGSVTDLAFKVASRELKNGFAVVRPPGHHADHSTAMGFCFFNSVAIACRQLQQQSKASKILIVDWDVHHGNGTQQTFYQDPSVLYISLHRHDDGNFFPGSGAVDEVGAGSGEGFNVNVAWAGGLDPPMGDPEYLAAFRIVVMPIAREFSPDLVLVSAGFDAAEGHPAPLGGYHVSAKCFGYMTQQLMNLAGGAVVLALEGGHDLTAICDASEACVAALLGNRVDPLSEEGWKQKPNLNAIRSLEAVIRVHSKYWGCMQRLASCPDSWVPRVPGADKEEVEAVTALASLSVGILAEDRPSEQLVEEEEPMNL

A549 = test: Cytotoxicity against human A549 cells by MTT assay; assay type: functional, cell-based
[9] = Cytotoxicity against human HONE1 cells by MTT assay; assay type: functional, cell-based
HCT-116 [10] = test: Induction of apoptosis in human HCT116 cells assessed as increase in p53 protein level at 0.1 to 3 uM after 24 hrs by immunoblotting analysis; assay type: functional, cell-based
HCT-116 [11] = test: Induction of apoptosis in human HCT116 cells assessed as accumulation at sub-G1 phase at 1 uM by propidium iodide staining-based flow cytometric analysis; assay type: functional, cell-based; conditions: TDE = time-dependent effect
Procedure, shortened: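 HCT116 cells exposed to 1 μM compound for varying time intervals; sub-G1 population quantified by flow cytometry.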

HCT-116 [12] = test: Cytotoxicity against p53 knock down human HCT116 cells at 0.1 to 3 uM after 72 hrs by MTT assay; assay type: functional, cell-based
Histone deacetylase 5 = Histone deacetylase 5 (Homo sapiens, UniProt Q9UQL6); test: Inhibition of HDAC5 (unknown origin) by fluorescence assay
Chain of Histone deacetylase 5 (Q9UQL6 whole entry): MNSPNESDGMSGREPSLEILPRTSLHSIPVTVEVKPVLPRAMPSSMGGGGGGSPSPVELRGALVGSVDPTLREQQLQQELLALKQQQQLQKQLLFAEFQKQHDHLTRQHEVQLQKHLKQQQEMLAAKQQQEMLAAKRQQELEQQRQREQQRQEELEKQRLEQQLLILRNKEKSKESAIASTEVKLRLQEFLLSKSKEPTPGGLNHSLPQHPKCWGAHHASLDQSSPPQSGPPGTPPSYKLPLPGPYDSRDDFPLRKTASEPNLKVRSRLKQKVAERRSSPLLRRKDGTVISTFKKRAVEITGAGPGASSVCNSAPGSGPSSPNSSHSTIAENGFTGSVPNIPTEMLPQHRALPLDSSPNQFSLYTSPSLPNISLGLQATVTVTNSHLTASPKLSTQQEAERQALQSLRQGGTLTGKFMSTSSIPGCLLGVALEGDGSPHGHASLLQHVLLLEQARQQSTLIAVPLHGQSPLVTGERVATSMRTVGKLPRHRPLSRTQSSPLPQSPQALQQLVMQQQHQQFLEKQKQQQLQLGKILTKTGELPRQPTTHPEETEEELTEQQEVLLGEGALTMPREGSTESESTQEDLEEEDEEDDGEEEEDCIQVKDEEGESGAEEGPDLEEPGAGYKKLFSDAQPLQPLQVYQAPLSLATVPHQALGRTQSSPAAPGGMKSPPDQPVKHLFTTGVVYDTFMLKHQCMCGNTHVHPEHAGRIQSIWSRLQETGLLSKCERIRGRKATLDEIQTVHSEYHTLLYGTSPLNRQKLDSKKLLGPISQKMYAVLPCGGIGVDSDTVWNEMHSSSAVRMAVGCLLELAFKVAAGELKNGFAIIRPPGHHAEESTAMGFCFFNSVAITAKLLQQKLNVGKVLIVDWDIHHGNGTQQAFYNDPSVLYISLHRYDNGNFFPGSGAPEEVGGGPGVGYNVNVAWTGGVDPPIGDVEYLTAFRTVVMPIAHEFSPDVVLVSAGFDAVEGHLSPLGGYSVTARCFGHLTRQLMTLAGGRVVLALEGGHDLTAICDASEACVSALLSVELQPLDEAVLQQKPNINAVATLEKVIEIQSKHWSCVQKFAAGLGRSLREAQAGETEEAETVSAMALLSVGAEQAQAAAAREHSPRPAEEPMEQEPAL

[13] = Half life in ICR mouse at 10 mg/kg, po by LC-MS/MS analysis; assay type: ADME, organism-based; set-up: dose 10 mg/kg, route oral; conditions: in vivo
HCT-116 [14] = test: Induction of apoptosis in human HCT116 cells assessed as accumulation at sub-G1 phase after 24 hrs by propidium iodide staining-based flow cytometric analysis; assay type: functional, cell-based
Procedure, shortened: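 HCT116 cells treated with indicated concentrations for 24 h; DNA content analyzed by flow cytometry for cell cycle distribution and sub-G1 fraction; means of at least three independent experiments.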

[15] = Tmax in ICR mouse at 10 mg/kg, po by LC-MS/MS analysis; assay type: ADME, organism-based; set-up: dose 10 mg/kg, route oral; conditions: in vivo
[16] = biological target: Histone deacetylase (Homo sapiens) (UniProt Q13547+O15379+Q9UBN7+Q92769+Q9UQL6+Q8WUI4+Q9BY41+Q96DB2+P56524+Q9UKV0+Q969S8); conditions: HCT-116, 1 uM
[17] = Cytotoxicity against human HSC3 cells by MTT assay; assay type: functional, cell-based; conditions: HSC-3
[18] = Cmax in ICR mouse at 10 mg/kg, po by LC-MS/MS analysis; assay type: ADME, organism-based; set-up: dose 10 mg/kg, route oral; conditions: in vivo

O=C(/C=C/c1cccc(S(=O)(=O)n2ccc3cccnc32)c1)NO
Activity (HCT-116 [1]): inactive | IC50 (TSGH): 2100 nM | clearance [2]: 127 mL/min/kg | Vd [3]: 9.8 L/kg | AUC(0-inf) [4]: 289 ng·h/mL | IC50 (Histone deacetylase 9): 5340 nM | IC50 (MCF7): 1330 nM | half-life [5]: 2.5 h | IC50 [6]: 570 nM | inhibition in vivo at 25 mg/kg/day (HCT-116 [7]): 55.8% | IC50 (Histone deacetylase): 100 nM | IC50 (HCT-116 [8]): 390 nM | IC50 (Histone deacetylase 1): 310 nM | IC50 (Histone deacetylase 7): 4110 nM | IC50 (A549): 1330 nM | IC50 [9]: 1200 nM | Activity (HCT-116 [10]): Active | Activity (HCT-116 [11]): tde | Activity (HCT-116 [12]): inactive | IC50 (Histone deacetylase 5): 8730 nM | half-life [13]: 2.4 h | Activity (HCT-116 [14]): Dose-dependent effect | Tmax [15]: 0.3 h | inhibition [16]: inactive | IC50 [17]: 660 nM | Cmax [18]: 409 ng/mL
